Assay [1] has as its system intracellular calcium of TPCs. Kind of assay: Intravital GCaMP6 calcium imaging in TPCs treated with U46619. It is filed as in vivo, mouse. The note with it: PC^lin-KO-GCaMP6 mice compared with PC^lin-GCaMP6 mice; n = 6.
The subject of assay [2] is tumor vessels. The assay can be described thus: Intravital imaging of RBC velocity and vessel diameter change post-U46619. It is filed as in vivo, mouse. The note with it: n = 6. In short, it runs like this:
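Tumor-bearing mice received FITC-dextran i.v. before imaging. The exposed tumor was viewed with a 4× objective. A rapid line scan (735 lines per second) bisected the central axis of the capillary lumen, so that moving RBCs appeared as oblique shadows. Blood velocity was derived as Δx/Δt.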

Assay [3] concerns tumor vessels. Kind of assay: Two-photon vasoconstriction assay of tumor vessels exposed to U46619. It is filed as in vivo, mouse. The note with it: MC-38-luc-LM3 orthotopic tumor, two-photon microscopy, U46619 10 min; n = 6.
Assay [4] has as its system L-type calcium channel in TPCs. The assay can be described thus: Calcium imaging. The assay is classed as cell-based, human. The note with it: H89 2HCl 10 μM; Fluo-4AM; n = 3.
Another assay relates to TPCs. Kind of assay: Cell. The conditions noted are these: forskolin, then H89 2HCl (10 μM), then (S)-(-)-Bay K8644 (10 μM); F-actin, p-MLC2^Ser15, collagen contraction; n = 3. The assay is classed as cell-based, human. The procedure, abridged:
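A commercial collagen gel contraction kit was used. Harvested pericytes (5 × 10^6) were mixed 1:4 v/v with collagen solution and polymerised at 37 °C for 1 h. Medium was then added over each lattice and gels were incubated for 2 days. Gel size (contraction index) was measured at 48 h by image analysis.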

Consider `CCCCC[C@H](O)/C=C/[C@@H]1[C@@H](C/C=C\CCCC(=O)O)[C@H]2CO[C@@H]1C2` [U46619, 9,11-dideoxy-9α,11α-methanoepoxy prostaglandin F2α], for which the “response of intracellular Ca^2+ of TPCs to U46619” value in assay [1] is on record as “significantly increased”. In addition, in the assay on tumor vessels [2] (compared with before treatment), the “tumor blood velocity after exposure to U46619, PC^lin-KO mice” value is given as “significantly decreased” and the “vascular diameter after exposure to U46619, PC^lin-KO mice” value is “significantly decreased”. Besides, in the assay with tumor vessels [2], the “tumor blood velocity and vascular diameter before and post-treatment with U46619, PC^lin mice” value is given as “no significant difference”. In the assay on tumor vessels [3], the “change of capillary diameter after U46619 treatment, PC^lin mice” value was “no obvious change” and the “reduction of capillary diameter after U46619 treatment, PC^lin-KO mice” value is on record as ~ 20%.
Consider `Cl.Cl.O=S(=O)(NCCNC/C=C/c1ccc(Br)cc1)c1cccc2cnccc12` [H89 2HCl], for which, in assay [4], the “calcium currents in TPCNM^NKX2-3+siPDE1C” value is listed as “reduced calcium currents” and the “forskolin-increased calcium currents in TPCLM^siNKX2-3+PDE1C” value is “reversed”. Besides, the “contraction of TPCLM^gNKX2-3+PDE1C” value with TPCs is reported as “suppressed”.

Source of the values: paper PMC12318036 (Nature Communications, 2025).
